Bioassay records deposited in PubChem by several laboratories.
Sampled rows, rich in hits. Any-hit rate of the full collection: about 1.5%.
PP1 counter: PP1-alpha phosphatase inhibitors, primary screen, counter-screen for PP5 inhibitor project, biochemical, fluorescence, OMFP substrate, single point | Serine/threonine-protein phosphatase PP1-alpha catalytic subunit (Homo sapiens), P62136 | purified PP1alpha | inhibition, % at 6.7 µM | 0.9% of 320,000 active;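 active = inhibition above the mean inhibition of all tested compounds plus 3 SD, computed separately for each screening campaign, cut at about 15% in these data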
PP5 primary: PP5 phosphatase inhibitors, primary screen, biochemical, fluorescence; inhibition, % at 6.7 µM; 0.18% of 320,000 active; purified PP5c, OMFP substrate fluorescence; AID 1987, 2009;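 active = inhibition above the campaign's mean inhibition across all tested compounds plus 3 SD, cut at about 9.5% in these data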;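 note: 0% = DMSO only and 100% = 100 µM cantharidin control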
p97 ATPase inh: inhibitors of human p97 ATPase, primary screen, biochemical; Transitional endoplasmic reticulum ATPase (Homo sapiens), P55072; recombinant p97 ATPase, Kinase-Glo ATP luminescence, 3 h; inhibition, % at 8 µM; 0.42% of 220,000 active; in the data active = inhibition above about 15%;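 note: 0% = DMSO vehicle and 100% = wells lacking enzyme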
PKD1 kinase inh: inhibitors of human PKD1 kinase, biochemical, fluorescence polarization; PKD1 kinase fluorescence polarization assay; 0.056% of 200,000 active; Serine/threonine-protein kinase D1 (Homo sapiens), Q15139; inhibition, % (no concentration beside the values); in the data active = inhibition above about 50%
Hsp70 act: Hsp70 transcriptional activators, primary screen, cell-based, HeLa, Hsp70 promoter luciferase, luminescence, 10 µM; HeLa Hsp70 promoter luciferase reporter; scaled: vehicle 0, proteasome-inhibitor control 100%; activation, % at 10 µM; 0.04% of 200,000 active; AID 1203, 2008;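 active = activation above the mean across all tested compounds plus 3 SD, cutoff set per campaign, cut at about 5.5% in these data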;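 note: 100% = MG132 at 30 µM as the positive control and 0% = DMSO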
RBBP9 inhibitor: human RBBP9 inhibitors, primary screen, biochemical, fluorescence polarization, FP-Rh probe, HTS. Serine hydrolase RBBP9 (Homo sapiens), O75884. recombinant RBBP9. inhibition, % at 7.94 µM. 0.2% of 220,000 active. AID 1515, 2009;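 active = inhibition above the campaign mean of all tested compounds plus 3 SD, cut at about 14% in these data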;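 note: plate controls were DMSO wells with RBBP9 for no effect and wells lacking RBBP9 protein for full effect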
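Test system – recombinant human RBBP9 · Input – RBBP9 2.5 µM in dispensing solution, pre-mixing · Medium – Tris buffer pH 8.0, NaCl, Pluronic · Schedule – preincubation 30 min plus labeling 45 min at 25 °C · Measured by – fluorescence polarization · Measure – % inhibition · Controls – DMSO and no-protein wells · Replicates – one well per compound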
PP1 confirm: PP1 phosphatase inhibitors, confirmation, biochemical, fluorescence, OMFP substrate, triplicate | shares compounds with PP1 counter | purified PP1alpha | inhibition, % at 6.7 µM | 52% of 1,900 active | AID 2358, 2010;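 active = mean PP1 inhibition above a set limit taken from the earlier primary screen, cut at about 15% in these data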
PP5 counter: PP5 phosphatase inhibition by PP1 hits, confirmation, counter-screen for PP1 inhibitor project, biochemical, fluorescence, triplicate; shares compounds with PP1 counter; purified PP5c, OMFP fluorescence; inhibition, % at 6.7 µM; 4% of 1,900 active;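 active = mean PP5 inhibition over triplicate wells above about 9.5% taken from the earlier PP1 screen, limit read from the data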
Numbers without * were called inactive; · = no result shown.

SMILES	PP1 counter	PP5 primary	p97 ATPase inh	PKD1 kinase inh	Hsp70 act	RBBP9 inhibitor	PP1 confirm	PP5 counter
CCCn1c(C)cc(C(=O)COc2ccc(C)nc2[N+](=O)[O-])c1C	3	3	2	1	0	-6	·	·
COc1ccc(Cl)c2sc(N(CCN(C)C)C(=O)c3ccc4c(c3)OCCO4)nc12	-3	0	·	·	·	·	·	·
CCCCCCCN1CCC(=O)N([C@H](CO)CC(C)C)CC1	8	-9	·	·	·	·	·	·
COc1ccc(/C=C2\SC(=O)N(CC(=O)NNC(=O)c3ccccc3O)C2=O)cc1	18*	1	1	-5	0	-7	23*	-5
COc1cc([N+](=O)[O-])cc(/C=N\NC(=O)C2COc3ccccc3O2)c1O (stereo unspecified)	32*	0	5	·	·	-4	26*	-3
COc1ccc(/C=C2\SC(=S)N(CCCCCC(=O)Nc3cc(C)on3)C2=O)cc1OC	-1	1	·	·	·	·	·	·
CC(=O)NC(c1cc(Cl)c2cccnc2c1O)C1CC1 (stereo unspecified)	1	0	·	·	·	·	·	·
Cc1ccccc1N1CCN(C2=NC(=O)/C(=C\c3cccs3)S2)CC1	11	1	2	-7	0	-1	·	·
COc1ccc(C(=O)CCS(=O)(=O)c2ccc(C)cc2)cc1OC	-3	1	·	·	·	·	·	·
CCOC(=O)C1CCCN(c2ccc(NC(=O)c3snc4c(=O)[nH]cnc34)cc2)C1 (stereo unspecified)	23*	-1	1	-3	0	8	26*	-1
Cc1[nH]n2c(=O)cc(C(C)(C)C)nc2c1-c1ccccc1	24*	1	1	4	0	2	18*	-1
COc1ccc([C@H]2CC(=O)C=C(c3ccc(F)cc3OCc3ccccc3)C2)cc1OC	1	5	·	·	·	·	·	·
CN(C)/C=C1/C(=O)N(c2ccc([N+](=O)[O-])cc2)N=C1c1ccccc1	20*	2	-1	2	0	-4	11	2
CCCCOC(=O)Cn1c(=O)n(CC(=O)OCCCC)c2ccccc21	2	3	-2	0	0	-5	·	·
CCOc1ccc(NC(=O)c2ccc(NC(=O)c3ccc(CN4CCOCC4)cc3)cc2)cc1	22*	4	-5	·	·	6	41*	-6
Cc1ccc(OCc2n[nH]c(=S)n2-c2ccc(Br)cc2)cc1	3	3	·	·	·	·	·	·
Cn1c2ccccc2n2c(=O)c(=O)n(CC(=O)N3CCCc4ccccc43)nc12	1	0	2	-5	0	-1	·	·
CCCCN(CCCC)S(=O)(=O)c1ccc(C(=O)Nc2nnc(CSC)o2)cc1	27*	0	4	-14	0	-4	29*	7
O=C(Nc1nc(-c2ccco2)c(-c2ccco2)s1)c1cnccn1	23*	0	·	·	·	·	12	-2
COC(=O)C1CCN(C(=O)COC(=O)c2cc(-c3ccccc3)nc3ccc(OC)cc23)CC1	3	1	·	·	·	·	·	·
O=C1NC(=O)/C(=C\c2ccc(OCc3cccc([N+](=O)[O-])c3)cc2)N1	43*	0	4	1	0	-8	20*	0
CC(C)N1CCC(=NNC(=O)c2cccs2)CC1	-1	0	·	·	·	·	·	·
N#Cc1c(-c2ccc(Cl)cc2)cc(-c2cccs2)nc1SCC(=O)O	47*	2	·	·	·	·	49*	-5
Cc1cccc(Nc2nnc(SCC(=O)c3ccc(Br)s3)s2)c1C	21*	1	-2	3	0	-9	21*	7
CCN(c1ccccc1)S(=O)(=O)c1ccc(C(=O)Nc2nnc(CSC)o2)cc1	38*	4	2	2	0	-3	28*	2
SMILES	PP1 counter	PP5 primary	p97 ATPase inh	PKD1 kinase inh	Hsp70 act	RBBP9 inhibitor	PP1 confirm	PP5 counter
CCOc1cccc(-c2nn(-c3ccccc3)cc2/C=C(/C#N)C(=O)NCCCn2ccnc2)c1	26*	3	9	5	0	-10	17*	4
Cc1cc(/C=C2\Sc3ccccc3N2C)cc(C)[n+]1CC1CCCO1 (stereo unspecified)	·	·	-2	1	0	-4	·	·
Cc1nc(SC2CC(=O)N(c3ccccc3)C2=O)n[nH]1 (stereo unspecified)	21*	-2	8	-7	1	-5	-4	-7
CCCCC(CC)C(=O)Nc1cc(C(=O)NCc2ccc(C)cc2)ccc1N1CCC2(CC1)CC(c1ccccc1)=NO2 (stereo unspecified)	19*	-2	·	·	·	·	13	0
CN(C)/C=C/c1onc(-c2c(Cl)cccc2Cl)c1C#N	35*	2	-3	2	0	-8	1	1
COc1ccc(C(CNC(=O)c2cc3ccccc3o2)N2CCCC2)cc1 (stereo unspecified)	-3	2	·	·	·	·	·	·
O=C(CCc1ccccc1O)N/N=C/c1ccc(Sc2cccc3cccnc23)o1	1	2	1	-6	0	-14	·	·
O=c1[nH]c(COc2ccc(Cl)cc2Br)nc2ccccc12	4	0	·	·	·	·	·	·
O=C(NN1C(=O)c2ccccc2C1=O)c1ccccc1[N+](=O)[O-]	-1	1	2	3	0	-1	·	·
O=C(NC1CCCC1)c1ccc2nc(-c3ccco3)c(-c3ccco3)nc2c1	19*	-2	5	-4	0	0	3	2
O=C(N/N=C/c1ccncc1)c1ccc(COc2cccc3cccnc23)cc1	4	-1	-3	4	0	-10	·	·
CCCCCCCCCCOC(=O)Cn1c(COc2ccccc2)[n+](C)c2ccccc21	36*	5	·	·	·	·	9	3
COc1ccc2[nH]c(C)cc(=O)c2c1	-2	-3	-2	11	0	3	·	·
Cc1c(-c2ccc(Cl)cc2)oc(=O)c2c(N)n(-c3ccccc3)nc12	23*	1	1	-2	0	-3	28*	-3
COCc1nnc(NC(=O)c2ccc(S(=O)(=O)N(C)c3ccccc3)cc2)o1	22*	3	5	-15	0	5	6	-3
